Measured values reported in PMC7059760 (ACS applied materials & interfaces, 2019).
≈ marks a conversion by molar mass, not a printed value. Read-outs that look alike come from different tables or passages of the source.

What was measured:
[1] = system: antibenzothiostrobin mAb; conditions: ic-ELISA; cited from earlier work
[2] = system: antibenzothiostrobin mAb; conditions: competitive phage ELISA; cited from earlier work
[3] = system: antibenzothiostrobin mAb; conditions: competitive FIA, synthetic peptide FITC-Ahx-CSGLAEFMSC; cited from earlier work
[4] = system: antibenzothiostrobin mAb; conditions: noncompetitive FIA, synthetic peptide FITC-Ahx-CPDIWPTAWC; cited from earlier work
[5] = system: antibenzothiostrobin mAb; conditions: noncompetitive phage ELISA; cited from earlier work
[6] = system: antibenzothiostrobin mAb 4E8; design: species or system murine; conditions: ITC; ratio of binding constants versus monomer
Summary of the method: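 Isothermal titration calorimetry at 25 °C. All samples were diluted in 10 mM BB and degassed. The mAb was in the cell, with water in the reference cell and buffer titrated as control. Peptide in the syringe was 260 μM (monomer), 150 μM (dimer) or 50 μM (tetramer). Run used 20 injections, 60 s initial delay and 1000 rpm stirring. N, K, ΔH and ΔS were obtained from a one-site fit, with a c value checked for quality.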

[7] = system: antibenzothiostrobin mAb; assay: Inner filter effect immunoassay; type: binding, murine; conditions: ratio of SC50 values; analyte benzothiostrobin
Summary of the method: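 Homogeneous competitive format. The UCNP probe was NaYF4:Yb,Er, amine-silica coated and glutaraldehyde-coupled to the monomer, dimer or tetramer peptidomimetic, and the absorber was mAb-conjugated gold nanoflowers. Standard and both probes were mixed in BB for 1 h at 37 °C with gentle shaking. Emission at 657 nm was read under 980 nm laser excitation. ΔI (I−I0) was plotted against log analyte concentration, and SC50 was taken as 50% signal saturation.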

| Compound | IC50 [1] [ng/mL] | IC50 [2] [ng/mL] | IC50 [3] [ng/mL] | SC50 [4] [ng/mL] | SC50 [5] [ng/mL] | fold higher affinity for mAb compared to monomer [6] [fold] | improvement of IFE-IA sensitivity compared to dimer [7] [fold] | improvement of IFE-IA sensitivity compared to monomer [7] |
| --- | --- | --- | --- | --- | --- | --- | --- | --- |
| CO/C=C(/C(=O)OC)c1ccccc1CSc1nc2ccccc2s1 [benzothiostrobin] | 7.55 (≈ 0.0203 µM) | 0.94 (≈ 0.00253 µM) | 16.8 (≈ 0.0452 µM) | 93.4 | 2.27 |  |  |  |
| ((Ac-CSGLAEFMSC)2K)2KK (bicyclic or more) [tetramer] |  |  |  |  |  | 13.6 | ~3 | approximately 6 fold |
| (Ac-CSGLAEFMSC)2KK (bicyclic or more) [dimer] |  |  |  |  |  | 1.87 |  |  |
